Results on one compound are retold here after ChEMBL document CHEMBL4680121, “Development of (4-methoxyphenyl)-1H-tetrazol-5-amine regioisomers as a new class of selective antitubercular agents” (Eur J Med Chem, 2020).

pIC50: −log10 of the molar value. In brackets after ≈: the same amount, converted by molar mass. Where only a bound is given, the exact number is not on record here.

Data set [1] deals with Mycobacterium intracellulare. Briefly: Antimycobacterial activity against Mycobacterium intracellulare assessed as inhibition of microbial growth incubated for 1 week by MABA method. The note with it: 168 h, time 1 weeks. Type of data set: functional. The gist of the method:
(§1)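 Microplate Alamar Blue assay using two-fold serial microdilution in Middlebrook 7H9 broth with 10% OADC, compounds 0.125–512 µg/ml from DMSO stocks. Inoculum came from fresh LJ culture, was adjusted to McFarland 1 and diluted 1:20. Plates were incubated 1 week at 37 °C, Alamar blue was added and plates were re-incubated 24 h. MIC was the lowest concentration preventing the blue-to-pink change. Each plate carried growth and sterile controls.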
(The colour change of resazurin is a common sign of viable cells or microbes.)

For data set [2], the system named is Mycobacterium tuberculosis. Nature of the data set: Antitubercular activity against Mycobacterium tuberculosis H37Rv ATCC 25618 assessed as inhibition of microbial growth incubated for 1 week by MABA method. It counts as functional. The note with it: H37Rv ATCC 25618, 168 h, time 1 weeks. The gist of the method: (§2)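 Microplate Alamar Blue assay in Middlebrook 7H9 broth with 10% OADC. Inoculum from fresh LJ culture was adjusted to McFarland 1 and diluted 1:20. DMSO stocks were two-fold serially diluted to final 0.125–512 µg/ml, with growth and sterile controls. Plates ran 1 week at 37 °C, then Alamar blue was added for 24 h. MIC is the lowest concentration preventing the blue-to-pink change.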

The test system of data set [3] is Mycobacterium tuberculosis. Nature of the data set: Antitubercular activity against Mycobacterium tuberculosis Spec.192 assessed as inhibition of microbial growth incubated for 1 week by MABA method. Type of data set: functional. The note with it: Mycobacterium tuberculosis, 192, 168 h; time 1 weeks. The gist of the method:
as §2

Data set [4] relates to Escherichia coli. Nature of the data set: Antibacterial activity against Escherichia coli ATCC 25922 assessed as bacterial growth inhibition measured after 18 hrs by two-fold serial microdilution method. Type of data set: functional. In short, it runs like this: (§3)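 Two-fold serial broth microdilution in MH II medium following modified CLSI procedures. Compounds were dissolved in DMSO and diluted in medium to at most 1% solvent, tested from 0.03125 to 512 μg/ml. Final inoculum 10^6 CFU/ml. MIC was taken as the lowest concentration with no visible growth after 18 h at 35 °C.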

Data set [5] relates to Mycobacterium avium. Briefly: Antimycobacterial activity against Mycobacterium avium assessed as inhibition of microbial growth incubated for 1 week by MABA method. It counts as functional. The settings on record: 168 h, time 1 weeks. In short, it runs like this: as §2
Data set [6] relates to Mycobacterium kansasii. Briefly: Antibacterial activity against Mycobacterium kansasii assessed as inhibition of microbial growth incubated for 1 week by MABA method. The note with it: 168 h, time 1 weeks. It counts as functional. The gist of the method: as §1
Data set [7] deals with Mycobacterium scrofulaceum. Nature of the data set: Antibacterial activity against Mycobacterium scrofulaceum assessed as inhibition of microbial growth incubated for 1 week by MABA method. It counts as functional. The settings on record: 168 h, time 1 weeks. In short, it runs like this: as §1
Data set [8] relates to Mycolicibacterium fortuitum. Nature of the data set: Antibacterial activity against Mycobacterium fortuitum assessed as inhibition of microbial growth incubated for 1 week by MABA method. Type of data set: functional. The note with it: 168 h, time 1 weeks. The gist of the method:
as §1

Data set [9] concerns Mycobacterium xenopi. Nature of the data set: Antibacterial activity against Mycobacterium xenopi assessed as inhibition of microbial growth incubated for 1 week by MABA method. It counts as functional. The settings on record: 168 h, time 1 weeks. The gist of the method:
as §1

Data set [10] concerns Staphylococcus epidermidis. Briefly: Antibacterial activity against Staphylococcus epidermidis ATCC 35984/RP62A assessed as bacterial growth inhibition measured after 18 hrs by two-fold serial microdilution method. It counts as functional. The gist of the method:
as §3
(In broth dilution the organism is exposed to a series of concentrations in liquid medium.)

Data set [11] relates to Staphylococcus epidermidis. Nature of the data set: Antibacterial activity against Staphylococcus epidermidis ATCC 12228 assessed as bacterial growth inhibition measured after 18 hrs by two-fold serial microdilution method. Type of data set: functional. In short, it runs like this: as §3
Data set [12] deals with Staphylococcus epidermidis. Nature of the data set: Antibacterial activity against Staphylococcus epidermidis ATCC 1457 assessed as bacterial growth inhibition measured after 18 hrs by two-fold serial microdilution method. It counts as functional. In short, it runs like this: as §3
Data set [13] has as its system Staphylococcus aureus. Nature of the data set: Antibacterial activity against Staphylococcus aureus ATCC 6538 assessed as bacterial growth inhibition measured after 18 hrs by two-fold serial microdilution method. Type of data set: functional. In short, it runs like this: as §3
The test system of data set [14] is Staphylococcus aureus. Nature of the data set: Antibacterial activity against Staphylococcus aureus NCTC 4163 assessed as bacterial growth inhibition measured after 18 hrs by two-fold serial microdilution method. Type of data set: functional. In short, it runs like this: as §3
The subject of data set [15] is Pseudomonas aeruginosa. Briefly: Antibacterial activity against Pseudomonas aeruginosa NCTC 6749 assessed as bacterial growth inhibition measured after 18 hrs by two-fold serial microdilution method. It counts as functional. The gist of the method: as §3
Data set [16] deals with Pseudomonas aeruginosa. Briefly: Antibacterial activity against Pseudomonas aeruginosa PAO1 assessed as bacterial growth inhibition measured after 18 hrs by two-fold serial microdilution method. It counts as functional. The gist of the method:
as §3

The subject of data set [17] is Klebsiella pneumoniae. Briefly: Antibacterial activity against Klebsiella pneumoniae ATCC 10031 assessed as bacterial growth inhibition measured after 18 hrs by two-fold serial microdilution method. Type of data set: functional. In short, it runs like this:
as §3

Data set [18] concerns Proteus vulgaris. Briefly: Antibacterial activity against Proteus vulgaris NCTC 4635 assessed as bacterial growth inhibition measured after 18 hrs by two-fold serial microdilution method. It counts as functional. The gist of the method: as §3
Data set [19] relates to V79. Briefly: Cytotoxicity against Chinese Hamster V79 cells assessed as reduction in cell viability measured after 72 hrs by MTT assay. The settings on record: Cricetulus griseus, V79, 72 h. It counts as cell-based. In short, it runs like this:
(§4)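 MTT viability assay on cells grown in DMEM with 10% heat-inactivated FBS, penicillin/streptomycin and 20 mM HEPES at 37 °C/5% CO2. Cells were seeded at 1×10^4 per well and allowed to adhere for 24 h, then the medium was refreshed. Compounds were added at 20–140 μM for 72 h at 37 °C, followed by MTT (0.5 mg/mL in serum-free medium) for 4 h. Untreated cells served as control. IC50 is the concentration giving 50% growth inhibition versus control.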

For data set [20], the system named is HaCaT. Nature of the data set: Cytotoxicity against human HaCaT cells assessed as reduction in cell viability measured after 72 hrs by MTT assay. It counts as cell-based. The gist of the method: as §4
The test system of data set [21] is V79. Briefly: Cytotoxicity against Chinese Hamster V79 cells assessed as reduction in cell viability at 100 uM measured after 72 hrs by MTT assay. Type of data set: cell-based, Cricetulus griseus. The settings on record: v79, 72 h. In short, it runs like this: as §4
For orientation: Tetrazolium dyes change colour on reduction, which living cells bring about.

Data set [22] relates to HaCaT. Briefly: Cytotoxicity against human HaCaT cells assessed as reduction in cell viability at 100 uM measured after 72 hrs by MTT assay. It counts as cell-based. The gist of the method:
as §4

Data set [23] deals with Mycobacterium scrofulaceum. Briefly: Potency index, ratio of isoniazid MIC to test compound MIC for antibacterial activity against Mycobacterium scrofulaceum assessed as inhibition of microbial growth incubated for 1 week by MABA method. Type of data set: functional. The note with it: time 1 weeks.

Take `COc1ccc(Nc2nnnn2-c2ccc(Cl)cc2)cc1`: the minimal inhibitory concentration (MIC) (as a rule, the lowest concentration that inhibits growth of the organism) is 128 µg/mL in data set [1]; 8 µg/mL in [2]; 8 µg/mL in [3]; more than 256 µg/mL in [4]; 256 µg/mL in [5]; 512 µg/mL in [6]. Besides, the MIC was 16 µg/mL in [7]; more than 512 µg/mL in data set [8]; 128 µg/mL in [9]; 256 µg/mL (≈ 848 µM) in [10]; 256 µg/mL (≈ 848 µM) in data set [11]; more than 256 µg/mL in data set [12]. Further, the minimal inhibitory concentration (MIC) was more than 256 µg/mL in data set [13]; 256 µg/mL (≈ 848 µM) in data set [14]; more than 256 µg/mL in data set [15]; more than 256 µg/mL in [16]; more than 256 µg/mL in data set [17]; more than 256 µg/mL in [18]. Further, the pIC50 (in general, −log10 of the IC50, conventionally taken in molar units) in [19] was 3.94; in [20], 3.99. Further, the Activity entry in data set [21] and in data set [22] was “Non-Toxic” throughout. The Ratio in data set [23] came to 4.
